Source: ChEMBL document CHEMBL2176944, “2-(3-Oxo-1,3-diphenylpropyl)malonic acids as potent allosteric ligands of the PIF pocket of phosphoinositide-dependent kinase-1: development and prodrug concept” (J Med Chem, 2012)
Active and inactive are the calls of the source. The calls are words filed in the database; no cut-off is given here.

What was measured:
[1] = molecular target: T1, 3-phosphoinositide-dependent protein kinase 1 (Homo sapiens) (UniProt O15530); experiment: Activation of PDK1 in IGF-I-stimulated HEK293 cells assessed as decrease of phosphorylation of PKB T-loop at 50 uM after 2 hrs by Western blot analysis; assay type: cell-based
T1 sequence (whole entry): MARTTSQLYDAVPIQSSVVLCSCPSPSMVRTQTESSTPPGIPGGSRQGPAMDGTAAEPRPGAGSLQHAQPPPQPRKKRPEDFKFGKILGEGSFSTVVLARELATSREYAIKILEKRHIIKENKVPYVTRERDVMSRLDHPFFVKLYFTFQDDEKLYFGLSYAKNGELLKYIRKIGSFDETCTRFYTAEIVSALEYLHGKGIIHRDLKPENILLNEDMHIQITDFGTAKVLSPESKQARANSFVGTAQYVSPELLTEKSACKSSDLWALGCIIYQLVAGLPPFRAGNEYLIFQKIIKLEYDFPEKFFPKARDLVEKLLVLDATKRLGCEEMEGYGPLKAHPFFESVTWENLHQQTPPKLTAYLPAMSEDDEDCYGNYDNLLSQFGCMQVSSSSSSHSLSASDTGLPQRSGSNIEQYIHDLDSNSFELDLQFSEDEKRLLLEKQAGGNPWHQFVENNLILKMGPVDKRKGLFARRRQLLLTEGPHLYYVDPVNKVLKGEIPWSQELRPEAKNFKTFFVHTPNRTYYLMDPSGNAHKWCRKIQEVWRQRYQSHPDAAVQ
How it was run: (§1)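 HEK293 cells in DMEM with 10% FBS were serum-starved 24 h, then given 50 μM compound or DMSO for 2 h and stimulated with IGF-I (10 ng/mL) for 20 min. For S6K and PKCζ, cells were first transiently transfected with GST-fusions of full-length S6K[T412E] and PKCζ (PEI). These proteins were pulled down on glutathione sepharose and immunoblotted for activation-loop phosphorylation (S6K Thr229, PKCζ Thr410), normalized to anti-GST. For PKB, untransfected cell lysates were immunoblotted with phospho-specific antibodies.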

[2] = molecular target: T1, 3-phosphoinositide-dependent protein kinase 1 (Homo sapiens); experiment: Activation of PDK1 in IGF-I-stimulated HEK293 cells assessed as decrease of phosphorylation of PKCzeta at Thr410 at 50 uM after 2 hrs by Western blot analysis; assay type: cell-based; how it was run: as §1
[3] = molecular target: T1, 3-phosphoinositide-dependent protein kinase 1 (Homo sapiens); experiment: Activation of PDK1 in IGF-I-stimulated HEK293 cells assessed as decrease of phosphorylation of S6K activation loop at 50 uM after 2 hrs by Western blot analysis; assay type: cell-based; how it was run: as §1
L6 [4] = experiment: Prodrug conversion in rat L6 cells assessed as production of 2-(3-Oxo-1-phenyl-3-(4-(trifluoromethyl)phenyl)propyl)malonic acid level in cytoplasm at 20 uM […] by HPLC analysis; assay type: ADME, cell-based; conditions: l6, 20 µM
L6 [5] = experiment: Prodrug conversion in rat L6 cells assessed as production of 2-(3-Oxo-1-phenyl-3-(4-(trifluoromethyl)phenyl)propyl)malonic acid level at 20 uM after 1 hr by mass spectroscopy analysis; assay type: ADME, cell-based; conditions: l6, 1 h
How it was run: (§2)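 Confluent rat L6 cells in serum-free DMEM were exposed to 20 μM ester prodrug for 5–90 min. Cells were then washed with cold PBS, trypsinized and counted. Carbamazepine was added as internal standard, and samples were acidified with HCl and extracted with ethyl acetate. Prodrug and free dicarboxylic acid were quantified by HPLC-MS/MS on a C18 column with TFA-containing gradients. DMSO-treated cells served as control.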

L6 [6] = experiment: Prodrug conversion in rat L6 cells assessed as prodrug degradation at 20 uM after 1 hr by mass spectroscopy analysis; assay type: ADME, cell-based; conditions: l6, 1 h
L6 [7] = experiment: Prodrug conversion in rat L6 cells assessed as reduction half life of prodrug at 20 uM […] by mass spectroscopy analysis; assay type: ADME, cell-based; conditions: l6, 20 µM
L6 [8] = experiment: Prodrug conversion in rat L6 cells assessed as production of 2-(3-Oxo-1-phenyl-3-(4-(trifluoromethyl)phenyl)propyl)malonic acid level in cytoplasm at 20 uM […] by mass spectroscopy analysis relative to control; assay type: ADME, cell-based; conditions: l6, 20 µM
L6 [9] = experiment: Cellular uptake in rat L6 cells at 20 uM after 5 mins by mass spectroscopy analysis; assay type: ADME, cell-based; conditions: l6, 5 min; how it was run: as §2
[10] = Hydrolysis half life of the compound; assay type: physicochemical
How it was run: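 Chemical stability of the ester prodrug was measured in cell-free medium at 37 °C, giving the half-life of spontaneous hydrolysis.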

[11] = molecular target: Serine/threonine-protein kinase N2 (Homo sapiens) (UniProt Q16513); experiment: Activation of PRK2 at 50 uM relative to control
[12] = Activation of PKA at 50 uM relative to control
[13] = molecular target: Serine/threonine-protein kinase N2 (Homo sapiens) (UniProt Q16513); experiment: Activation of PRK2 at 2 uM relative to control
[14] = Activation of PKA at 2 uM relative to control
[15] = molecular target: RAC-alpha serine/threonine-protein kinase (Homo sapiens) (UniProt P31749); experiment: Activation of PKBalpha at 50 uM relative to control
[16] = molecular target: RAC-alpha serine/threonine-protein kinase (Homo sapiens) (UniProt P31749); experiment: Activation of PKBalpha at 2 uM relative to control
[17] = molecular target: T2, Serine/threonine-protein kinase Sgk1 (Homo sapiens) (UniProt O00141); experiment: Activation of SGK at 2 uM relative to control
T2 sequence (whole entry): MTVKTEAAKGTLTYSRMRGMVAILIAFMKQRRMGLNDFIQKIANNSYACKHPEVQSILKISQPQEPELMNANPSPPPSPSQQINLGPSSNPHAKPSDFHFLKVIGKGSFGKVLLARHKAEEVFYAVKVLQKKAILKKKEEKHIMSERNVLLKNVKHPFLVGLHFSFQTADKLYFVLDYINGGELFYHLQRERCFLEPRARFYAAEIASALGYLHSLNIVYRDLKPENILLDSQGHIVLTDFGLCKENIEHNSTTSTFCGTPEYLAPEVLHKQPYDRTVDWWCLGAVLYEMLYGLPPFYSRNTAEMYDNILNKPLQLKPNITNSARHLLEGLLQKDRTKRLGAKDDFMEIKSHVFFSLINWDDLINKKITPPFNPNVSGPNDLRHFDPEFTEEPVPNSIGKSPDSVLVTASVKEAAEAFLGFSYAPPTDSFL

[18] = molecular target: T2, Serine/threonine-protein kinase Sgk1 (Homo sapiens); experiment: Activation of SGK at 50 uM relative to control
[19] = molecular target: T3, Protein kinase C zeta type (Homo sapiens) (UniProt Q05513); experiment: Activation of PKCzeta at 50 uM relative to control
T3 sequence (whole entry): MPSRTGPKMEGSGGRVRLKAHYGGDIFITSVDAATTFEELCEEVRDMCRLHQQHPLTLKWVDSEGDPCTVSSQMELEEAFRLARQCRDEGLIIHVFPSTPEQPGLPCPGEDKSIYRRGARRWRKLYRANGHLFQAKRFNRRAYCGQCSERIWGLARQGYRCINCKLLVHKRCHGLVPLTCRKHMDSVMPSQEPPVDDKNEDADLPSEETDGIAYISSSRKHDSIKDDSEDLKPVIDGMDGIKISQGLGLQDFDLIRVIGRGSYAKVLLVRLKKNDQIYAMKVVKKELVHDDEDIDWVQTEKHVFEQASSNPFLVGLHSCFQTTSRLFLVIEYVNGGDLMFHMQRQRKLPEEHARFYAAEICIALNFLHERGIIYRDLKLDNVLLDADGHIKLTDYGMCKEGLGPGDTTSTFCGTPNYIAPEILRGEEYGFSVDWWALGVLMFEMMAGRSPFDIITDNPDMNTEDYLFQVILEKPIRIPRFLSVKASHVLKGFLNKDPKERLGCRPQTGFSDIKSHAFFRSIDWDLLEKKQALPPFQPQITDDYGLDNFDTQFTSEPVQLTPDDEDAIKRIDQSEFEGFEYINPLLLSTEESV

[20] = molecular target: T3, Protein kinase C zeta type (Homo sapiens); experiment: Activation of PKCzeta at 2 uM relative to control
[21] = molecular target: Ribosomal protein S6 kinase beta-1 (Homo sapiens) (UniProt P23443); experiment: Activation of S6K1 at 2 uM relative to control
[22] = molecular target: Ribosomal protein S6 kinase beta-1 (Homo sapiens) (UniProt P23443); experiment: Activation of S6K1 at 50 uM relative to control
[23] = molecular target: T1, 3-phosphoinositide-dependent protein kinase 1 (Homo sapiens); experiment: Increase in thermal stability of PDK1 assessed as concentration required to increase 1.5 degC thermal stability by differential scanning fluorimetry
How it was run: (§3)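 PDK1 (1 μM) in 10 mM HEPES pH 7.5, 150 mM NaCl, 1 mM DTT and 1/1000 SYPRO Orange, with ligand at 1% final DMSO, was heated from 25–70 °C in 0.3 °C steps. Tm came from a Boltzmann fit, and ΔTm is relative to DMSO control, each point from duplicates. EC50 was fitted from ΔTm versus concentration, along with the concentration giving a 1.5 °C shift.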

[24] = molecular target: T1, 3-phosphoinositide-dependent protein kinase 1 (Homo sapiens); experiment: Increase in thermal stability of PDK1 by differential scanning fluorimetry relative to control; how it was run: as §3
[25] = molecular target: T4, 3-phosphoinositide-dependent protein kinase 1 (Homo sapiens, UniProt O15530); experiment: Increase in thermal stability of PDK1 by differential scanning fluorimetry; how it was run: as §3
T4 sequence (O15530 whole entry): T1 sequence (whole entry)

[26] = molecular target: T1, 3-phosphoinositide-dependent protein kinase 1 (Homo sapiens); experiment: Activation of PDK1 using KTFCGTPEYLAPEVRR as substrate and [gamma32P]-ATP/Mg2+ by phosphor imaging analysis relative to control
How it was run: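 Radioactive kinase assay with 0.25 μM PDK1 and [γ32P]ATP. Phosphorylated peptide was captured on P81 phosphocellulose paper and detected by phosphorimaging. Activation is expressed relative to DMSO control (=100%). AC50 is the concentration giving half-maximal activation. Values are the mean of at least two independent experiments.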

L6 [27] = experiment: Cellular uptake in rat L6 cells at 20 uM up to 100 mins by mass spectroscopy analysis; assay type: ADME, cell-based; conditions: l6, 100 min
[28] = Activation of MSK at 50 uM relative to control
[29] = Activation of MSK at 2 uM relative to control
[30] = Activation of RSK at 2 uM relative to control
[31] = Activation of RSK at 50 uM relative to control
[32] = molecular target: T4, 3-phosphoinositide-dependent protein kinase 1; experiment: Binding affinity to PDK1

Serine/threonine-protein kinase N2 (Homo sapiens), sequence (Q16513 whole entry, looked up): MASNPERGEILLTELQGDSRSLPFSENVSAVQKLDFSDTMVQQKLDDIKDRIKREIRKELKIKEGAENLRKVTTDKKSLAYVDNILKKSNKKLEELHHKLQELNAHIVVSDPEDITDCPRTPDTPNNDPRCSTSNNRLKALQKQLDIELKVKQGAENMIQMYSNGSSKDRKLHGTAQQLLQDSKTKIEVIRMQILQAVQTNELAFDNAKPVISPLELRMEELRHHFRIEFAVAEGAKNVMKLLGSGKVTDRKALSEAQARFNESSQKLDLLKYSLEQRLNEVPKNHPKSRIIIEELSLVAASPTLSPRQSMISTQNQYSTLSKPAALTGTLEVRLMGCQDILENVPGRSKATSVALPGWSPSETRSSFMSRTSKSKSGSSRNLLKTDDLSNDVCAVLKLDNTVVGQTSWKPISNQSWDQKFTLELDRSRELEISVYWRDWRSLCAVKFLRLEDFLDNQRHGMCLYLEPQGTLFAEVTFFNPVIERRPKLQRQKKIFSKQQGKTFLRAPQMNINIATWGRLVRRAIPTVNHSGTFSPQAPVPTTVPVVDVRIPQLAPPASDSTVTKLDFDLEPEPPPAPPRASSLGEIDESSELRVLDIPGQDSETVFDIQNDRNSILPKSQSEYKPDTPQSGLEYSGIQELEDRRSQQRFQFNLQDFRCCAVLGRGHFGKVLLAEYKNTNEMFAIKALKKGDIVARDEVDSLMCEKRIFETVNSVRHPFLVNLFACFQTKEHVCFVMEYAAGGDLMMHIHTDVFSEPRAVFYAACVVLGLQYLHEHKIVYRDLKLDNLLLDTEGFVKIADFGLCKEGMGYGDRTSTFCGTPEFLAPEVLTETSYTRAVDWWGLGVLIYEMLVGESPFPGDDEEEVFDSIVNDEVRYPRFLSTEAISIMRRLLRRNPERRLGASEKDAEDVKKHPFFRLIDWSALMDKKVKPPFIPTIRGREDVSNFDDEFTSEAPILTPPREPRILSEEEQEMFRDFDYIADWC
Ribosomal protein S6 kinase beta-1 (Homo sapiens), sequence (P23443 whole entry, looked up): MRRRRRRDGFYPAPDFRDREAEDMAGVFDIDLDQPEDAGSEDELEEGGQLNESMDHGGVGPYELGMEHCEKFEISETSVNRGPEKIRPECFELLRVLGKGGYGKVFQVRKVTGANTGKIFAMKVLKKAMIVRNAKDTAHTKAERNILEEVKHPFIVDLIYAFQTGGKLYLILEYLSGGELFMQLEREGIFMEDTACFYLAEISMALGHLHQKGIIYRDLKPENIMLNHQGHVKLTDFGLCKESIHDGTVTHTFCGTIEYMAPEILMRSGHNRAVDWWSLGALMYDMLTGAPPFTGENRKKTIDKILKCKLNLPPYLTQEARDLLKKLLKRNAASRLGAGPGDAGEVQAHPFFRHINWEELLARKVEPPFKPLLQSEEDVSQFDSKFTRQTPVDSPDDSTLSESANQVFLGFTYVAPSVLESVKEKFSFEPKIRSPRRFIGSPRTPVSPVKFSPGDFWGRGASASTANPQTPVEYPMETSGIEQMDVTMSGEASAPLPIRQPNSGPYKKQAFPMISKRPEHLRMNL
RAC-alpha serine/threonine-protein kinase (Homo sapiens), sequence (P31749 whole entry): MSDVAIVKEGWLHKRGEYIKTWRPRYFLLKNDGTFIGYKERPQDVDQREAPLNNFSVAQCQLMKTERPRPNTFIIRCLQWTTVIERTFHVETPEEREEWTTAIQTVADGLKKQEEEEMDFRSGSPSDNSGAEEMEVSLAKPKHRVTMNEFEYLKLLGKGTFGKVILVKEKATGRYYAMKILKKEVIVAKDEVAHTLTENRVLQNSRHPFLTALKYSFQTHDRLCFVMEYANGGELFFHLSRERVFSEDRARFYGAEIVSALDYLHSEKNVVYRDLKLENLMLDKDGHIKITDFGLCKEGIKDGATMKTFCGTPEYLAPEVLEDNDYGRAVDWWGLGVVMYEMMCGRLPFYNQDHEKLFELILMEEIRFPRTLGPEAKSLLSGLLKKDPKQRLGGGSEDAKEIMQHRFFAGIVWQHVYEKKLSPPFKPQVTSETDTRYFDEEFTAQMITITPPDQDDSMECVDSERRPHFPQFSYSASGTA

CC(=O)OCOC(=O)C(C(=O)OCOC(C)=O)C(CC(=O)c1ccc(C(F)(F)F)cc1)c1ccccc1 (configuration not stated)
Activity [1]: inactive
Activity [2]: inactive
Activity [3]: Active
Drug metabolism (L6 [4]): Active
Drug metabolism (L6 [5]): 80 µM
Drug metabolism (L6 [6]): > 90%
t1/2 (L6 [7]): 4.3 min
fold change (FC) (L6 [8]): 67
Drug uptake (L6 [9]): Active
half-life [10]: 4.8 h

O=C(O)/C=C(/CCc1ccc(Cl)cc1)c1ccccc1
Activity [11]: inactive
Activity [12]: 74%
Activity [13]: inactive
Activity [14]: inactive
Activity [15]: inactive
Activity [16]: inactive
Activity [17]: inactive
Activity [18]: inactive
Activity [19]: inactive
Activity [20]: inactive
Activity [21]: inactive
Activity [22]: 84%

O=C(CC(c1ccc2ccccc2c1)C(C(=O)O)C(=O)O)c1ccc(I)cc1 (racemic)
Activity [23]: 18.9 µM
ΔTm [24]: 2.4 °C
EC50 [25]: 13 µM
max activation [26]: 3.6

O=C(CC(c1ccccc1)C(C(=O)O)C(=O)O)c1ccc(C(F)(F)F)cc1 (racemic)
Drug uptake (L6 [27]): Not Active
Activity [28]: inactive
Activity [29]: inactive
Activity [30]: inactive
Activity [31]: 140%
Activity [11]: inactive
Activity [12]: 80%
Activity [13]: inactive
Activity [14]: inactive
Activity [15]: inactive
Activity [16]: inactive
Activity [17]: inactive
Activity [18]: inactive
Activity [19]: inactive
Activity [20]: inactive
Activity [21]: 82%
Activity [22]: 46%
Activity [23]: 67.6 µM
ΔTm [24]: 3.9 °C
EC50 [25]: 85.8 µM
max activation [26]: 5.5

O=C(CC(c1ccccc1)C(C(=O)O)C(=O)O)c1ccc(I)cc1 (racemic)
Activity [23]: 30.9 µM
ΔTm [24]: 5.2 °C
EC50 [25]: 60 µM
max activation [26]: 4

O=C(CC(c1ccccc1)C(C(=O)O)C(=O)O)c1ccc2c(c1)[nH]c1ccccc12 (racemic)
Activity [23]: 18.2 µM
ΔTm [24]: 4.9 °C
EC50 [25]: 30.2 µM
max activation [26]: 3.6

O=C(CC(c1ccccc1)C(C(=O)O)C(=O)O)c1ccc(Cl)cc1 (racemic)
Activity [28]: inactive
Activity [29]: inactive
Activity [30]: inactive
Activity [31]: 160%
Activity [11]: inactive
Activity [12]: inactive
Activity [13]: inactive
Activity [14]: inactive
Activity [15]: inactive
Activity [16]: inactive
Activity [17]: inactive
Activity [18]: inactive
Activity [19]: inactive
Activity [20]: inactive
Activity [21]: 84%
Activity [22]: 47%
max activation [26]: 4

H-REPRILSEEEQEMFRDFDYIADWC-OH
Activity [23]: 3.1 µM
ΔTm [24]: 7.3 °C
EC50 [25]: 14.2 µM
max activation [26]: 3.4
Kd [32]: 0.043 µM
